Source: ChEMBL document CHEMBL2413015, “Synthesis, evaluation and molecular dynamics study of some new 4-aminopyridine semicarbazones as an antiamnesic and cognition enhancing agents” (Bioorg Med Chem, 2013)

Columns and labels:
Rattus norvegicus [1] = assay: Toxicity in albino rat assessed as mortality upto 100 mg/kg after 30 mins to 48 hrs; format: organism-based; parameters: dose 100 mg/kg; details: in vivo
How it was run: (§1)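 Acute toxicity followed OECD guidelines. Nulliparous, non-pregnant female albino rats (120–150 g) were fasted overnight with water ad libitum. Graded oral doses up to 100 mg/kg were given in 0.3% carboxymethyl cellulose. Rats were observed continuously for 30 min, at 2 h and up to 48 h for behavioural or autonomic changes, tremors, convulsions, salivation, diarrhoea, sleep, lacrimation, cardiovascular signs, feeding and mortality.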

Rattus norvegicus [2] = assay: Toxicity in albino rat assessed as change in normal behavioral response upto 100 mg/kg after 30 mins to 48 hrs; format: organism-based; parameters: dose 100 mg/kg; details: in vivo; how it was run: as §1
Rattus norvegicus [3] = assay: Cognitive enhancing effect in po dosed Wistar rat assessed as reversal of learning impairment measured as transfer latency administered for 8 days by elevated plus maze test; format: functional, organism-based
How it was run: (§2)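 Oral dosing at 5 or 10 mg/kg for 8 days, suspended in 0.3% carboxymethyl cellulose; vehicle-treated controls. Transfer latency on elevated plus maze measured on first and second days of exposure (treatment days 7 and 8). Mean ± SEM, n = 6, one-way ANOVA versus vehicle control.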

Rattus norvegicus [4] = assay: Cognitive enhancing effect in Wistar rat assessed as reversal of learning impairment measured as transfer latency at 10 mg/kg, po for 8 days measured on second day of test by elevated plus maze test (reference value: 66.824 +/- 0.47 seconds); format: functional; how it was run: as §2
Rattus norvegicus [5] = assay: Cognitive enhancing effect in Wistar rat assessed as reversal of learning impairment measured as transfer latency at 5 mg/kg, po for 8 days measured on second day of test by elevated plus maze test (reference value: 66.824 +/- 0.47 seconds); format: functional; how it was run: as §2
Rattus norvegicus [6] = assay: Cognitive enhancing effect in Wistar rat assessed as reversal of learning impairment measured as transfer latency at 10 mg/kg, po for 8 days measured on first day of test by elevated plus maze test (reference value: 70.846 +/- 0.76 seconds); format: functional; how it was run: as §2
Rattus norvegicus [7] = assay: Cognitive enhancing effect in Wistar rat assessed as reversal of learning impairment measured as transfer latency at 5 mg/kg, po for 8 days measured on first day of test by elevated plus maze test (reference value: 70.846 +/- 0.76 seconds); format: functional; how it was run: as §2
Rattus norvegicus [8] = assay: Activity at AChE in Charles Foster rat hypothalamus assessed as substrate hydrolyzed per mg of protein at 10 mg/kg, po for 8 days by Ellman's method (reference value: 40.50 +/- 0.76 mol/min); format: functional
Rattus norvegicus [9] = assay: Activity at AChE in Charles Foster rat hypothalamus assessed as substrate hydrolyzed per mg of protein at 5 mg/kg, po for 8 days by Ellman's method (reference value: 40.50 +/- 0.76 mol/min); format: functional
Rattus norvegicus [10] = assay: Activity at AChE in Charles Foster rat hippocampus assessed as substrate hydrolyzed per mg of protein at 10 mg/kg, po for 8 days by Ellman's method (reference value: 47.50 +/- 0.84 mol/min); format: functional
Rattus norvegicus [11] = assay: Activity at AChE in Charles Foster rat hippocampus assessed as substrate hydrolyzed per mg of protein at 5 mg/kg, po for 8 days by Ellman's method (reference value: 47.50 +/- 0.84 mol/min); format: functional
Rattus norvegicus [12] = assay: Activity at AChE in Charles Foster rat prefrontal cortex assessed as substrate hydrolyzed per mg of protein at 10 mg/kg, po for 8 days by Ellman's method (reference value: 45.83 +/- 0.94 mol/min); format: functional
Rattus norvegicus [13] = assay: Activity at AChE in Charles Foster rat prefrontal cortex assessed as substrate hydrolyzed per mg of protein at 5 mg/kg, po for 8 days by Ellman's method (reference value: 45.83 +/- 0.94 mol/min); format: functional
Rattus norvegicus [14] = assay: Cognitive enhancing effect in Charles Foster rat assessed as reversal of scopolamine-induced amnesia measured as transfer latency at 10 mg/kg, po for 8 days administered 1 hr prior to scopolamine-challenge on day 7 measured on day 8 by elevated plus maze test (reference value: 62.17 +/- 0.47 seconds); format: functional
Rattus norvegicus [15] = assay: Cognitive enhancing effect in Charles Foster rat assessed as reversal of scopolamine-induced amnesia measured as transfer latency at 5 mg/kg, po for 8 days administered 1 hr prior to scopolamine-challenge on day 7 measured on day 8 by elevated plus maze test (reference value: 62.17 +/- 0.47 seconds); format: functional
Rattus norvegicus [16] = assay: (§3) Cognitive enhancing effect in Charles Foster rat assessed as reversal of scopolamine-induced amnesia measured as transfer latency at 10 mg/kg, po for 8 days administered 1 hr prior to scopolamine-challenge on day 7 measured on same day by elevated plus maze test (reference value: 67.83 +/- 0.94 seconds); format: functional
Rattus norvegicus [17] = assay: as §3, with “5” for “10”; format: functional
Cholinesterase [18] = target: T1, Cholinesterase (Homo sapiens, UniProt P06276); assay: Competitive inhibition of human serum BChE using butyrylthiocholine iodide as substrate by Lineweaver-Burk plot analysis
How it was run: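 Ellman assay in phosphate buffer pH 8 with a fixed amount of cholinesterase. Thiocholine substrate was varied from below to above, but near, Km, with or without inhibitor. Inhibition type was assigned from Lineweaver–Burk plots.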

Acetylcholinesterase [19] = target: T2, Acetylcholinesterase (Electrophorus electricus, UniProt O42275); assay: Non competitive inhibition of electric eel AChE using acetylthiocholine iodide as substrate by Lineweaver-Burk plot analysis
[20] = Selectivity ratio of IC50 for human serum BChE to IC50 for electric eel AChE
How it was run: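 Ratio of IC50 (BChE) to IC50 (AChE). Both came from Ellman assays at 0.1 M phosphate pH 8.0 and 0.02 unit/mL enzyme: AChE (stock in phosphate buffer) with acetylthiocholine, human serum BChE (stock in 0.1% gelatine) with butyrylthiocholine.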

Cholinesterase [21] = target: T1, Cholinesterase; assay: Inhibition of human serum BChE using butyrylthiocholine iodide as substrate preincubated for 20 mins prior to substrate addition by Ellman's method
How it was run: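 Human serum BChE was dissolved in 0.1% gelatine. The final mix held 0.1 M phosphate pH 8.0, DTNB, 0.02 unit/mL enzyme and butyrylthiocholine iodide. Five inhibitor concentrations spanning 20–80% inhibition were preincubated with enzyme for 20 min at 37 °C, then substrate was added. Rate was read at 412 nm over 5 min against an enzyme-free blank. Each point was run in triplicate, and IC50 was read graphically from log concentration–% inhibition curves.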

Acetylcholinesterase [22] = target: T2, Acetylcholinesterase; assay: Inhibition of electric eel AChE using acetylthiocholine iodide as substrate preincubated for 20 mins prior to substrate addition by Ellman's method

T2 sequence (O42275 whole entry): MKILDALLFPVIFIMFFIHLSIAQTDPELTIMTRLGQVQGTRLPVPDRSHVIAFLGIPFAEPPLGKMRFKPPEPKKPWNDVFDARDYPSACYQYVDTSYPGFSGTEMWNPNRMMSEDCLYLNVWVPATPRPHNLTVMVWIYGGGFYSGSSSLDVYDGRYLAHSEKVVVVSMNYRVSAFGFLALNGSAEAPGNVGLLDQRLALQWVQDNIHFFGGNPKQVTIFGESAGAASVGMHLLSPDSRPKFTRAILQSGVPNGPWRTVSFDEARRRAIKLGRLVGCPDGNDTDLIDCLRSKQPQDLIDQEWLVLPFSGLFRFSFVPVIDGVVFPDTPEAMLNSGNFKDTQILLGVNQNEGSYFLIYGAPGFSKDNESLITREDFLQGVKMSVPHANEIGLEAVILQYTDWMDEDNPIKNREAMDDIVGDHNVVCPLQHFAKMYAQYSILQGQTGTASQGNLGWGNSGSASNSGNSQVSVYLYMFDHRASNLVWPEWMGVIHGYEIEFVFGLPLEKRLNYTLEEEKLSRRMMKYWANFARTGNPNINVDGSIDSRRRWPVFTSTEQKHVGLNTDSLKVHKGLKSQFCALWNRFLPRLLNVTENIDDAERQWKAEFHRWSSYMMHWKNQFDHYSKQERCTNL
T1 sequence (P06276 whole entry): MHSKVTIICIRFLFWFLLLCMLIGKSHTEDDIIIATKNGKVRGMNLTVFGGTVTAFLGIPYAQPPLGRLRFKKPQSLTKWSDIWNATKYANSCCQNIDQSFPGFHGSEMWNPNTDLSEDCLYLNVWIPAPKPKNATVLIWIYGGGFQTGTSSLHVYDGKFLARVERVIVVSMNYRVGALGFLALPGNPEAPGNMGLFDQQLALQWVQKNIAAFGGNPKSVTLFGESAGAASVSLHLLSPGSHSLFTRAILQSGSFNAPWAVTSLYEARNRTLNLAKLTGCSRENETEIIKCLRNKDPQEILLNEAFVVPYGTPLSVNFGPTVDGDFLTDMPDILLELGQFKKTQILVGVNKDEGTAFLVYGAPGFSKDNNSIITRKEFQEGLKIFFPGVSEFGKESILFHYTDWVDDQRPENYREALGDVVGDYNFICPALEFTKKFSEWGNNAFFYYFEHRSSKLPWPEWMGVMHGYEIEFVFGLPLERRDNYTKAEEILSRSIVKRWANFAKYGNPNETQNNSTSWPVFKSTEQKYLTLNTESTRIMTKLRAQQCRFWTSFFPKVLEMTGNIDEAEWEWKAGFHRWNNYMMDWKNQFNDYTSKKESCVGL

O=C(NN=C(c1ccccc1)c1ccccc1)Nc1ccncc1
Activity (Rattus norvegicus [1]): Non-toxic
Activity (Rattus norvegicus [2]): Non-toxic
Activity (Rattus norvegicus [3]): Dose-dependent effect
Time (Rattus norvegicus [4]): 37.97 s
Time (Rattus norvegicus [5]): 40.42 s
Time (Rattus norvegicus [6]): 43.73 s
Time (Rattus norvegicus [7]): 46.81 s
Activity (Rattus norvegicus [8]): 29.17 mol/min
Activity (Rattus norvegicus [9]): 31 mol/min
Activity (Rattus norvegicus [10]): 32 mol/min
Activity (Rattus norvegicus [11]): 33.67 mol/min
Activity (Rattus norvegicus [12]): 30 mol/min
Activity (Rattus norvegicus [13]): 32.67 mol/min
Time (Rattus norvegicus [14]): 54.17 s
Time (Rattus norvegicus [15]): 56.13 s
Time (Rattus norvegicus [16]): 61.83 s
Time (Rattus norvegicus [17]): 64.57 s
Ki (Cholinesterase [18]): 16.8 µM
Ki (Acetylcholinesterase [19]): 0.082 µM
Ratio IC50 [20]: 355
IC50 (Cholinesterase [21]): 18.5 µM
IC50 (Acetylcholinesterase [22]; read-out: IC50): 0.052 µM

C/C(=N\NC(=O)Nc1ccncc1)c1ccc(O)cc1
Activity (Rattus norvegicus [1]): Non-toxic
Activity (Rattus norvegicus [2]): Non-toxic
Activity (Rattus norvegicus [3]): Dose-dependent effect
Time (Rattus norvegicus [4]): 39.5 s
Time (Rattus norvegicus [5]): 43.17 s
Time (Rattus norvegicus [6]): 48.17 s
Time (Rattus norvegicus [7]): 48.07 s
Activity (Rattus norvegicus [8]): 31.5 mol/min
Activity (Rattus norvegicus [9]): 34.13 mol/min
Activity (Rattus norvegicus [10]): 34.17 mol/min
Activity (Rattus norvegicus [11]): 36.33 mol/min
Activity (Rattus norvegicus [12]): 33.83 mol/min
Activity (Rattus norvegicus [13]): 35.5 mol/min
Time (Rattus norvegicus [14]): 56.83 s
Time (Rattus norvegicus [15]): 60.5 s
Time (Rattus norvegicus [16]): 64.17 s
Time (Rattus norvegicus [17]): 65.33 s
Ki (Cholinesterase [18]): 0.628 µM
Ki (Acetylcholinesterase [19]): 0.246 µM
Ratio IC50 [20]: 2.46
IC50 (Cholinesterase [21]): 0.358 µM
IC50 (Acetylcholinesterase [22]; read-out: IC50): 0.145 µM
IC50 (Acetylcholinesterase [22]; read-out: pIC50 (converted)): 0.148 µM
